Experimental findings from ChEMBL document CHEMBL3627607, “A Novel Pyrazolopyridine with in Vivo Activity in Plasmodium berghei- and Plasmodium falciparum-Infected Mouse Models from Structure-Activity Relationship Studies around the Core of Recently Identified Antimalarial Imidazopyridazines” (J Med Chem, 2015) are described below.

Molecules are shown by their SMILES. The source made the active and inactive calls. The calls are words filed in the database; no cut-off is given here.

For data set [1], the system named is Plasmodium berghei. The experiment in a line: Antiplasmodial activity against Plasmodium berghei ANKA expressing GFP infected in mouse assessed as means survival days at 50 mg/kg, po qd for 4 days. Format: functional. The gist of the method: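 Mice (n = 3) infected with GFP-transfected P. berghei ANKA. Compounds dissolved or suspended in HPMC vehicle (0.5% w/v hydroxypropylmethylcellulose, 0.5% v/v benzyl alcohol, 0.4% v/v Tween 80, 0.9% w/v NaCl in water). Dosed orally 4, 24, 48 and 72 h after infection. Parasitemia read by flow cytometry (detection limit 0.1%). Survival recorded as mean survival time in days.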

Data set [2] relates to Blood. The experiment in a line: Drug metabolism in rat blood assessed as metabolite formation from sulfone oxidation on pyrazole at 20 mg/kg, po and 5 mg/kg, iv by LC-MS/MS analysis. The following applies: in vivo. Format: ADME, organism-based. The gist of the method:
(§1)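 Metabolites identified by LC-ESI-MS/MS in blood samples from the rat PK study (oral and intravenous dosing).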

The subject of data set [3] is Plasmodium berghei. The experiment in a line: Antiplasmodial activity against Plasmodium berghei ANKA expressing GFP infected in mouse assessed as mouse cured from disease at 50 mg/kg, po qd for 4 days. Format: functional, organism-based.
Data set [4] can be described thus: AUC (0 to 23 hrs) in Plasmodium falciparum 3D7 infected in non-myelodepleted NOD-SCID IL2Rgammanull mouse engrafted with human erythrocytes at 30 mg/kg, po. Format: ADME, organism-based. The arrangement: dose 30 mg/kg, time < 23 hr, route oral. The following applies: in vivo. The gist of the method: (§2)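 Engrafted NSG (scid IL2Rgc null) mice infected with P. falciparum were given one oral dose per day for four days. Blood was sampled to measure parent and its sulfone metabolite.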

The next data set deals with Liver microsome. The experiment in a line: Drug metabolism in rat liver microsomes assessed as 5-(3-(Cyclopropylsulfonyl)phenyl)-3-(4-(methylsulfonyl)-phenyl)pyrazolo[1,5-a]pyridine formation at 10 uM after 1 hr by LC-MS/MS analysis. Format: ADME. The essentials: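 Metabolites identified by LC-ESI-MS/MS after in vitro incubation with rat liver microsomes.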
The test system of data set [5] is Plasmodium berghei. The experiment in a line: Antiplasmodial activity against Plasmodium berghei ANKA expressing GFP infected in mouse assessed as reduction of parasitemia level at 50 mg/kg, po qd for 4 days measured on day 4 post last dose by flow cytometric analysis relative to control. The format is functional. The arrangement: scale not given: the % may be the effect or the level left. The gist of the method: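 Mice (n = 3) infected with GFP-transfected P. berghei ANKA. Test agents were suspended in HPMC vehicle (0.5% w/v hydroxypropylmethylcellulose, 0.5% v/v benzyl alcohol, 0.4% v/v Tween 80, 0.9% w/v NaCl in water). Dosed orally at 4, 24, 48 and 72 h post-infection. Parasitemia read by flow cytometry on day 4 (96 h), detection limit 0.1%. Activity = control-minus-treated mean % parasitemia, relative to control.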
(In flow cytometry, cells or beads pass a laser one at a time.)

Data set [6] concerns Blood. The experiment in a line: Drug metabolism in rat blood assessed as metabolite formation from sulfone oxidation on pyridine core and phenyl ring at 20 mg/kg, po and 5 mg/kg, iv by LC-MS/MS analysis. Format: ADME, organism-based. The following applies: in vivo. The essentials: as §1
Data set [7] can be described thus: Cmax in Plasmodium falciparum 3D7 infected in non-myelodepleted NOD-SCID IL2Rgammanull mouse engrafted with human erythrocytes at 0.1 mg/kg, po. Format: ADME, organism-based. The following applies: in vivo. Also on record: dose 0.1 mg/kg, route oral. The essentials: as §2
Data set [8] concerns Blood. The experiment in a line: Drug metabolism in rat blood assessed as 5-(3-(Cyclopropylsulfonyl)phenyl)-3-(4-(methylsulfonyl)-phenyl)pyrazolo[1,5-a]pyridine formation at 20 mg/kg, po and 5 mg/kg, iv by LC-MS/MS analysis. Format: ADME, organism-based. The following applies: in vivo. The essentials:
as §1

Data set [9] can be described thus: AUC (0 to 8 hrs) in Plasmodium falciparum 3D7 infected in non-myelodepleted NOD-SCID IL2Rgammanull mouse engrafted with human erythrocytes at 0.5 mg/kg, po. Format: ADME, organism-based. The arrangement: dose 0.5 mg/kg, time < 8 hr, route oral. The following applies: in vivo. The gist of the method:
as §2

Data set [10] has as its system Blood. The experiment in a line: Drug metabolism in mouse assessed as 5-(3-(Cyclopropylsulfonyl)phenyl)-3-(4-(methylsulfonyl)-phenyl)pyrazolo[1,5-a]pyridine level in blood at 50 mg/kg, po after 1 hr. Format: ADME, organism-based. The following applies: in vivo, read-out: Drug metabolism. The essentials: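 Snapshot whole-blood levels of parent and its sulfone metabolite at 1, 4 and 24 h after the first 50 mg/kg oral dose. Samples came from the P. berghei-infected efficacy mice, dosed in HPMC suspension vehicle.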

Data set [11] is described as follows: Selectivity index, ratio of IC50 for African green monkey VERO cells to IC50 for multidrug resistant Plasmodium falciparum K1. Format: toxicity, cell-based. The following applies: read-out: Ratio IC50.

Consider `C[S+]([O-])c1ccc(-c2cnn3ccc(-c4cccc(S(=O)(=O)C5CC5)c4)cc23)cc1` (configuration not stated), for which the MSD in the data set with Plasmodium berghei [1] is over 30 days. The Drug metabolism entry in the data set on Blood [2], with Liver microsome, in the data set with Blood [6] and in the data set on Blood [8] was “metabolite_detected” in each case. Moreover, the outcome in the data set on Plasmodium berghei [3] was Active. Moreover, the AUC(0-t) at 23 h in [4] worked out at 1240 ng·h/mL. Besides, the Activity in the data set on Plasmodium berghei [5] is recorded as 99.8%. In data set [7], this compound came in with a Cmax of 2 ng/mL. The compound further displayed an AUC(0-t) at 8 h in [9] of 12.1 ng·h/mL. Moreover, the concentration in the data set with Blood [10] came to 7.9 µM. In [11], the selectivity ratio was over 1000.

Broadly, the AUC(0-t) is exposure summed from dosing to a finite time, without extrapolation to infinity. For orientation: Cmax means the peak of the concentration-time curve.
